{
  "source": "paper PMC5621765",
  "about": "(Nature biomedical engineering, 2017)",
  "key": {"[1]": {"system": "OVCAR-8 conditioned media", "assay": "Cleavage of MMP9 substrate by OVCAR-8 conditioned media", "type": "biochemical, human"}, "[2]": {"target": "mouse MMP9 (Mus musculus, UniProt P41245)", "sequence (P41245 108-730)": "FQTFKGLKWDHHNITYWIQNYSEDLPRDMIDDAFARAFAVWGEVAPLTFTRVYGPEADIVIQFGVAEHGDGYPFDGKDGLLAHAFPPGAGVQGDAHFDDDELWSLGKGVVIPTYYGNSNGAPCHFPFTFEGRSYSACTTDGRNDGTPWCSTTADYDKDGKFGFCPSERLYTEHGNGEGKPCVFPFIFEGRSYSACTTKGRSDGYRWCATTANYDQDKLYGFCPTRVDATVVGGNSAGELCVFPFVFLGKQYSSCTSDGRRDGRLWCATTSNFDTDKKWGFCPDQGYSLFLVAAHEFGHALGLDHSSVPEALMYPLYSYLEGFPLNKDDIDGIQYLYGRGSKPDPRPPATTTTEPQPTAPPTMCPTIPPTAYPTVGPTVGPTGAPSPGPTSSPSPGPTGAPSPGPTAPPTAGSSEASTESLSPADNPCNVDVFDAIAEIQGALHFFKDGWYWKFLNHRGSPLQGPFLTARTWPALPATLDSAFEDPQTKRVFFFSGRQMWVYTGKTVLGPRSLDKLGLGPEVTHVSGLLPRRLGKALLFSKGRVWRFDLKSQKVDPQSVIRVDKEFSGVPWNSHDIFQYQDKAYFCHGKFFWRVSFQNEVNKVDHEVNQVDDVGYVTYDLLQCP", "assay": "Cleavage of substrate by mouse MMP9", "type": "biochemical"}, "[3]": {"system": "OVCAR-8 tumour nodules", "assay": "HE4 blood ELISA in orthotopic OVCAR-8 ovarian cancer model", "type": "in vivo, mouse", "conditions": "blood biomarker, plasma ELISA; n = 10", "method_in_brief": "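Female NCr nude mice, 3–4 weeks old, were injected intraperitoneally with 2 × 10⁶ luciferase-expressing OVCAR-8 cells; tumour burden was followed by IVIS luminescence. About 200 μL blood was spiked with EDTA to a final 5 mM and cells were pelleted. Plasma was stored at -20 °C, then HE4 measured by quantikine ELISA per kit protocol.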"}},
  "data": [
    {"molecule": "CNC(=O)[C@@H](NC(=O)[C@H](CC(C)C)[C@H](O)C(=O)NO)C(C)(C)C", "note": "[Marimistat, reference compound]", "values": [
      {"measurement": "inhibition of cleavage of MMP9 substrate by OVCAR-8 conditioned media", "setting": "[1]", "value": "can be inhibited"}
    ]},
    {"molecule": "5FAM-GGPLGVRGKK(CPQ2)-PEG2-C [MMP9 substrate]", "values": [
      {"measurement": "cleavage by OVCAR-8 conditioned media", "setting": "[1]", "value": "can cleave"},
      {"measurement": "cleavage by mouse MMP9", "setting": "[2]", "value": "cleaves"}
    ]},
    {"molecule": "HE4: clinical blood biomarker secreted by OVCAR-8 cells, measured by ELISA as comparator diagnostic (protein, UniProt Q14508 31-124, looked up) WAP four-disulfide core …: EKTGVCPELQADQNCTQECVSDSECADNLKCCSAGCATFCSLPNDKEGSCPQVNINFPQLGLCRDQCQVDSQCPGQMKCCRNGCGKVSCVTPNF", "values": [
      {"measurement": "ROC-AUC at 2-weeks", "setting": "[3]", "value": 0.51},
      {"measurement": "ROC-AUC at 3-weeks", "setting": "[3]", "value": 0.93}
    ]}
  ]
}
